Measured values taken from ChEMBL document CHEMBL4831507, “Development of FABP4/5 inhibitors with potential therapeutic effect on type 2 Diabetes Mellitus” (Eur J Med Chem, 2021).
Active and inactive are the calls of the source. The rule behind the calls is not given here.

What was measured:
[1] = biological target: T1, Fatty acid-binding protein, adipocyte (Homo sapiens, UniProt P15090); assay: Displacement of 1,8-ANS from FABP4 (unknown origin) at 25 uM incubated for 3 mins by fluorescence based analysis relative to control
How it was run: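 Single-concentration percent inhibition in the 1,8-ANS displacement assay with FABP4. Compound incubated with protein and probe in phosphate buffer for 3 min at room temperature; fluorescence read at ex 370/em 470 nm.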
Target sequence in this assay (P15090 2-132 limits assumed): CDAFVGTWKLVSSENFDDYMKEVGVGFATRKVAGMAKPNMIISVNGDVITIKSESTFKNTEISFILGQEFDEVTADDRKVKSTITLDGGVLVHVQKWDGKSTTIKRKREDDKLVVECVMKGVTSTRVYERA

[2] = biological target: T1, Fatty acid-binding protein, adipocyte; assay: Displacement of 1,8-ANS from FABP4 (unknown origin) incubated for 3 mins by fluorescence based analysis
How it was run: (§1)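 1,8-ANS displacement using purified recombinant FABP3, FABP4 or FABP5. Compound incubated with protein and 1,8-ANS in phosphate buffer for 3 min at room temperature. Fluorescence read at ex 370/em 470 nm. IC50 by nonlinear regression, mean ± SD of three independent experiments.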
Target sequence in this assay (P15090 whole entry): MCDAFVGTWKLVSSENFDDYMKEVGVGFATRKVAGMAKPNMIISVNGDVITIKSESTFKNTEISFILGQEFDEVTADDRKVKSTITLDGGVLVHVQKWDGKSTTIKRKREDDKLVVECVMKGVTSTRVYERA

[3] = biological target: Fatty acid-binding protein 5 (Homo sapiens, UniProt Q01469); assay: Displacement of 1,8-ANS from FABP5 (unknown origin) incubated for 3 mins by fluorescence based analysis
[4] = Metabolic stability in mouse liver microsomes assessed as half life at 0.1 uM preincubated for 10 mins followed by NADPH addition and measured for 60 mins by LC-MS/MS analysis; type: ADME, Microsome; conditions: time 70 min
How it was run: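 Mouse liver microsomes 0.33 mg/mL in 0.1 M Tris pH 7.4 with 5 mM MgCl₂, 0.01% DMSO and 0.005% BSA. Compound final […]. Preincubated 10 min at 37 °C; reaction started with 1 mM NADPH. Samples at 0, 7, 17, 30 and 60 min quenched with cold methanol, then analysed by LC-MS/MS.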

3T3-L1 [5] = assay: Anti-lipolytic activity in mouse 3T3-L1 cells assessed as inhibition of forskolin-stimulated glycerol release at 80 uM preincubated for 24 hrs followed by forskolin stimulation for 1 hr; type: functional, cell-based; conditions: time 25.0 hrs
3T3-L1 [6] = assay: Cytotoxicity against mouse 3T3-L1 cells assessed as reduction in cell viability at 100 uM incubated for 24 hrs by CCK8 assay; type: cell-based; conditions: 3t3-l1, 24 h
[7] = biological target: Fatty acid-binding protein, heart (Homo sapiens, UniProt P05413); assay: Displacement of 1,8-ANS from FABP3 (unknown origin) incubated for 3 mins by fluorescence based analysis; how it was run: as §1
[8] = Half life in ICR mouse at 3 mg/kg, po measured for 24 hrs by LC-MS/MS analysis; type: ADME, organism-based; conditions: in vivo
How it was run: (§2)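 Male ICR mice, 20-25 g, three per group. Oral dose 3 mg/kg in PBS with 5% DMSO and 0.5% HPMC; iv dose 1 mg/kg in DMSO/EtOH/PEG300/NaCl (5/5/40/50). Blood sampled at 0.25, 0.5, 1, 2, 4, 8 and 24 h. Plasma drug measured by LC-MS/MS. Mean ± SEM, n = 3.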

[9] = Half life in ICR mouse at 1 mg/kg, iv measured for 24 hrs by LC-MS/MS analysis; type: ADME, organism-based; conditions: in vivo; how it was run: as §2
[10] = Cmax in ICR mouse at 3 mg/kg, po and 1 mg/kg, iv measured for 24 hrs by LC-MS/MS analysis; type: ADME, organism-based; set-up: time 24 hrs, dose 3 mg/kg; conditions: in vivo; how it was run: as §2
[11] = AUC in ICR mouse at 3 mg/kg, po measured for 24 hrs by LC-MS/MS analysis; type: ADME, organism-based; set-up: dose 3 mg/kg, time 24 hrs; conditions: in vivo; how it was run: as §2
[12] = AUC in ICR mouse at 1 mg/kg, iv measured for 24 hrs by LC-MS/MS analysis; type: ADME, organism-based; set-up: dose 1 mg/kg, time 24 hrs; conditions: in vivo; how it was run: as §2
[13] = Clearance in ICR mouse at 3 mg/kg, po and 1 mg/kg, iv measured for 24 hrs by LC-MS/MS analysis; type: ADME, organism-based; conditions: in vivo; how it was run: as §2
[14] = Oral bioavailability in ICR mouse at 3 mg/kg measured for 24 hrs by LC-MS/MS analysis; type: ADME, organism-based; conditions: in vivo; how it was run: as §2
THP-1 [15] = assay: Cytotoxicity against human THP-1 cells assessed as reduction in cell viability at 50 uM incubated for 24 hrs by CCK8 assay; type: cell-based; conditions: thp-1, 24 h
THP-1 [16] = assay: Antiinflammatory activity against LPS-induced human THP-1 cells assessed as inhibition of MCP-1 gene expression at 25 uM incubated for 18 hrs followed by LPS-stimulation and measured after 6 hrs by qRT-PCR analysis; type: functional, cell-based; conditions: time 24.0 hrs
How it was run: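 THP-1 cells (1 per 48-well, 3*10⁵) differentiated with 100 nM PMA for 24 h, then washed with PBS. Compound at […] or 0.1% DMSO for 18 h, then 100 ng/ml LPS for 6 h. RNA extracted with TRIzol. MCP-1 mRNA by RT-qPCR, 2^-ΔΔCT method.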

[17] = Toxicity in C57BL/KsJ-db/db mouse assessed as effect on body weight at 50 mg/kg, po administered for 8 weeks; type: organism-based; conditions: in vivo, 1344 h
How it was run: (§3)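 Male db/db mice, 6 weeks old, 10 per group, dosed 50 mg/kg by gavage daily for 8 weeks; vehicle 0.5% CMC-Na. Lean littermates received vehicle. Body weight recorded twice weekly; 6-h fasting tail glucose by glucometer weekly. OGTT on day 45: overnight fast, glucose 0.5 g/kg by gavage. ITT on day 51: 6-h fast, insulin 0.85 IU/kg ip. Glucose AUC calculated. Final serum taken after 6-h fast; HDL-C, LDL-C, TG, TCH and FABP4 measured by kits. Liver Akt and p-Akt(Ser473) by western blot.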

Mus musculus [18] = assay: Antidiabetic activity in C57BL/KsJ-db/db mouse assessed as reduction in fasting blood glucose level at 50 mg/kg, po administered for 7 weeks; type: functional; conditions: 1176 h; how it was run: as §3
Mus musculus [19] = assay: Antidiabetic activity in C57BL/KsJ-db/db mouse assessed as improvement in insulin resistance at 50 mg/kg, po administered for 51 days by insulin tolerance test; type: functional, organism-based; conditions: time 51.0 day; how it was run: as §3
Mus musculus [20] = assay: In vivo activation of […] signaling in C57BL/KsJ-db/db mouse assessed as increase in Akt phosphorylation at Ser473 in liver at 50 mg/kg, po administered for 8 weeks by western blot analysis; type: functional, organism-based; how it was run: as §3
Mus musculus [21] = assay: Improvement in lipid homeostasis in C57BL/KsJ-db/db mouse assessed as increase in high density cholesterol level in serum at 50 mg/kg, po administered for 8 weeks; type: functional, organism-based; how it was run: as §3
Mus musculus [22] = assay: Improvement in lipid homeostasis in C57BL/KsJ-db/db mouse assessed as reduction in low density cholesterol level in serum at 50 mg/kg, po administered for 8 weeks; type: functional, organism-based; how it was run: as §3
Mus musculus [23] = assay: Improvement in lipid homeostasis in C57BL/KsJ-db/db mouse assessed as effect on triglyceride level in serum at 50 mg/kg, po administered for 8 weeks; type: functional, organism-based; how it was run: as §3
Mus musculus [24] = assay: Reduction in FABP4 level in serum of C57BL/KsJ-db/db mouse at 50 mg/kg, po administered for 8 weeks; type: functional, organism-based; how it was run: as §3
3T3-L1 [25] = assay: Inhibition of FABP4 secretion in mouse 3T3-L1 cells assessed as reduction in FABP4 level in conditioned medium at 50 uM incubated for 24 hrs by immunoblotting analysis; type: functional, cell-based
How it was run: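 Mature 3T3-L1 adipocytes starved for 6 h in DMEM with 0.5% BSA, then treated with compound at […] for 24 h. Conditioned medium ultrafiltered; lysate and medium protein measured by BCA. FABP4 immunoblotted with GAPDH, ECL detection, densitometry. Three independent experiments.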

[26] = biological target: T1, Fatty acid-binding protein, adipocyte; assay: Binding affinity to FABP4 (unknown origin) by microscale thermophoresis analysis
Target sequence in this assay (P15090 whole entry): as above

Mus musculus [27] = assay: Antidiabetic activity in C57BL/KsJ-db/db mouse assessed as improvement in glucose metabolism at 50 mg/kg, po administered for 45 days by oral glucose tolerance test; type: functional, organism-based; conditions: time 45.0 day; how it was run: as §3
Mus musculus [28] = assay: Improvement in lipid homeostasis in C57BL/KsJ-db/db mouse assessed as effect on total cholesterol level in serum at 50 mg/kg, po administered for 8 weeks; type: functional, organism-based; how it was run: as §3
Homo sapiens [29] = organism: Homo sapiens; assay: Selectivity ratio of IC50 for FABP3 (unknown origin) to IC50 for FABP4 (unknown origin); how it was run: as §1
Homo sapiens [30] = organism: Homo sapiens; assay: Selectivity ratio of IC50 for FABP3 (unknown origin) to IC50 for FABP5 (unknown origin); how it was run: as §1

Fatty acid-binding protein 5, sequence (Q01469 whole entry): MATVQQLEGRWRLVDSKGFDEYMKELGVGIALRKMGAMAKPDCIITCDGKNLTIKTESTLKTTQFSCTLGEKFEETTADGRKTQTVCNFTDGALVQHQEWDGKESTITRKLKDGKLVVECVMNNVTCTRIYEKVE
Fatty acid-binding protein, heart, sequence (P05413 whole entry): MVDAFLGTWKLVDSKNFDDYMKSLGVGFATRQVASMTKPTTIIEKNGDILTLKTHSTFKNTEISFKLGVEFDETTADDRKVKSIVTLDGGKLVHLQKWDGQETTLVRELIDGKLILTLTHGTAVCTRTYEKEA

O=C(O)c1cc(NS(=O)(=O)c2ccc(-c3ccc(C(F)(F)F)cc3)c3ccccc23)ccc1F
inhibition [1]: 40%

CC(C)c1ccccc1-c1ccc(S(=O)(=O)Nc2ccc(F)c(C(=O)O)c2)c2ccccc12
inhibition [1]: 74%
IC50 [2]: 11.9 µM
IC50 [3]: 16.8 µM

COc1c(-c2ccc(F)cc2C)cc(S(=O)(=O)Nc2ccc(F)c(C(=O)O)c2)c2ccccc12
inhibition [1]: 95%
IC50 [2]: 2.63 µM
IC50 [3]: 8.97 µM
half-life at 0.1 µM [4]: 1.7 h
Activity (3T3-L1 [5]): inactive

COc1c(-c2ccc(F)cc2Cl)cc(S(=O)(=O)Nc2ccc(F)c(CC(=O)O)c2)c2ccccc12
inhibition [1]: 90%
IC50 [2]: 4.77 µM
IC50 [3]: 6.08 µM
Activity (3T3-L1 [6]): Non-Toxic

O=C(O)c1cc(NS(=O)(=O)c2ccc(-c3ccccc3)c3ccccc23)ccc1F
inhibition [1]: 82%
IC50 [2]: 4.84 µM

COc1c(-c2ccccc2Cl)cc(S(=O)(=O)Nc2ccc(F)c(CC(=O)O)c2)c2ccccc12
inhibition [1]: 77%
IC50 [2]: 8.02 µM
IC50 [3]: 7.57 µM
half-life at 0.1 µM [4]: 0.718 h
Activity (3T3-L1 [5]): Active
Activity (3T3-L1 [6]): Non-Toxic

O=C(O)c1cc(NS(=O)(=O)c2ccc(-c3ccc(F)cc3Cl)c3ccccc23)ccc1F
inhibition [1]: 86%
IC50 [2]: 4.68 µM
IC50 [7]: 104 µM
half-life at 0.1 µM [4]: 1.52 h
half-life [8]: 1.36 h
half-life [9]: 2.88 h
Cmax [10]: 782 ng/mL
AUC at 24 h [11]: 1090 ng·h/mL
AUC at 24 h [12]: 1980 ng·h/mL
clearance [13]: 8.73 mL/min/kg
bioavailability [14]: 18.4%
Activity (THP-1 [15]): Non-Toxic
Activity (THP-1 [16]): Active
Activity [17]: Non-Toxic
inhibition in vivo at 50 mg/kg (Mus musculus [18]): 32.4%
Activity (Mus musculus [19]): Active
Activity (Mus musculus [20]): Active
Activity (Mus musculus [21]): Active
Activity (Mus musculus [22]): Active
Activity (Mus musculus [23]): inactive
inhibition (Mus musculus [24]): Active
inhibition (3T3-L1 [25]): Active
Activity (3T3-L1 [5]): Active
Kd [26]: 11.1 µM
Activity (3T3-L1 [6]): Non-Toxic
Activity (Mus musculus [27]): Active
Activity (Mus musculus [28]): inactive

O=C(O)c1cc(NS(=O)(=O)c2ccc(-c3ccc(F)c(Cl)c3)c3ccccc23)ccc1F
inhibition [1]: 78%
IC50 [2]: 7.84 µM
IC50 [3]: 6.33 µM
IC50 [7]: 103 µM
Ratio IC50 (Homo sapiens [29]): 13.1
Ratio IC50 (Homo sapiens [30]): 16.3
Activity (3T3-L1 [6]): Non-Toxic

O=C(O)c1cc(NS(=O)(=O)c2ccc(-c3ccc(F)cc3)c3ccccc23)ccc1F
inhibition [1]: 80%
IC50 [2]: 7.68 µM

O=C(O)c1cc(NS(=O)(=O)c2ccc(-c3ccc(O)cc3)c3ccccc23)ccc1F
inhibition [1]: 73%
IC50 [2]: 8.24 µM

COc1c(-c2ccc(F)c(Cl)c2)cc(S(=O)(=O)Nc2ccc(F)c(CC(=O)O)c2)c2ccccc12
inhibition [1]: 88%
IC50 [2]: 5 µM

O=C(O)c1cc(NS(=O)(=O)c2ccc(-c3ccncc3)c3ccccc23)ccc1F
inhibition [1]: 52%

Cc1noc(C)c1-c1ccc(S(=O)(=O)Nc2ccc(F)c(C(=O)O)c2)c2ccccc12
inhibition [1]: 61%

COc1c(-c2ccc(F)cc2F)cc(S(=O)(=O)Nc2ccc(F)c(CC(=O)O)c2)c2ccccc12
inhibition [1]: 96%
IC50 [2]: 3.14 µM
